Assay results taken from ChEMBL document CHEMBL5724801, “EUbOPEN Chemogenomics Library - Multiplex” (2024).
Several values for one entry are separate records, joined by “and”; a condition that tells them apart may be missing. Equal values may be shown once.

Tested on: Fibroblast
Experiment: Multiplex assay against human fibroblast
Format: toxicity, cell-based
How it was run: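 Compound was added to live cells that had been stained at seeding with Hoechst33342, BioTracker Green Microtubule Cytoskeleton Dye, MitoTracker Red and Annexin V Alexa Fluor 680, and imaging followed on a CQ1 microscope at 37°C and 5% CO2. CellPathfinder machine-learning gating divided cells into Hoechst high-intensity objects or normal cells, normal cells into healthy, pyknosed or fragmented nuclei, and pyknosed cells into mitotic or apoptotic. Tubulin, mitochondrial-mass and membrane-permeability phenotypes are per cents of healthy-nucleus cells.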

[1] = 12 h, 1 µM, compound concentration 1 uM
[2] = 12 h, 10 µM, compound concentration 10 uM
[3] = 24 h, 1 µM, compound concentration 1 uM
[4] = 24 h, 10 µM, compound concentration 10 uM
[5] = 48 h, 1 µM, compound concentration 1 uM
[6] = 48 h, 10 µM, compound concentration 10 uM

## C[C@H](C[C@H](N)C(=O)O)C(=O)O [2S,4R-4-METHYLGLUTAMATE]
[1]
  Population Apoptotic (%): 17.14% and 40%
  Population Fragmented Nuclei (%): 10.46% and 7.78%
  Population Healthy Nuclei (%): 66.67% and 77.25%
  Population Hoechst High Intensity Objects (%): 0%
  Population Membrane Permeable-Phenotype (%): 1.96% and 3.1%
  Population Mitochondria Different-Phenotype (%): 8.82% and 6.98%
  Population Mitotic Cells (%): 82.86% and 60%
  Population Normal (%): 100%
  Population Pyknosed Nuclei (%): 22.88% and 14.97%
  Population Tubulin-Different-Phenotype (%): 9.8% and 13.95%
  Total Cell Count: 153 and 167
[2]
  Population Apoptotic (%): 12.5% and 8.57%
  Population Fragmented Nuclei (%): 12.57% and 5.6%
  Population Healthy Nuclei (%): 64.57% and 79.31%
  Population Hoechst High Intensity Objects (%): 0%
  Population Mitochondria Different-Phenotype (%): 11.5% and 11.96%
  Population Mitotic Cells (%): 87.5% and 91.43%
  Population Normal (%): 100%
  Population Pyknosed Nuclei (%): 22.86% and 15.09%
  Population Tubulin-Different-Phenotype (%): 17.7% and 19.02%
  Total Cell Count: 175 and 232
[3]
  Population Fragmented Nuclei (%): 9.47% and 7.6%
  Population Healthy Nuclei (%): 73.16% and 83.04%
  Population Hoechst High Intensity Objects (%): 0%
  Population Membrane Permeable-Phenotype (%): 3.6% and 1.41%
  Population Mitochondria Different-Phenotype (%): 2.16% and 9.86%
  Population Mitotic Cells (%): 90.91% and 68.75%
  Population Normal (%): 100%
  Population Pyknosed Nuclei (%): 17.37% and 9.36%
  Population Tubulin-Different-Phenotype (%): 12.95% and 10.56%
  Total Cell Count: 190 and 171
[4]
  Population Apoptotic (%): 19.35% and 15.79%
  Population Fragmented Nuclei (%): 10.38% and 3.95%
  Population Healthy Nuclei (%): 72.68% and 87.72%
  Population Hoechst High Intensity Objects (%): 0%
  Population Membrane Permeable-Phenotype (%): 6.02% and 0%
  Population Mitochondria Different-Phenotype (%): 6.02% and 4.5%
  Population Mitotic Cells (%): 80.65% and 84.21%
  Population Normal (%): 100%
  Population Pyknosed Nuclei (%): 16.94% and 8.33%
  Population Tubulin-Different-Phenotype (%): 18.05% and 14.5%
  Total Cell Count: 183 and 228
[5]
  Population Apoptotic (%): 16.67% and 37.5%
  Population Fragmented Nuclei (%): 6.91% and 10.23%
  Population Healthy Nuclei (%): 84.79% and 85.23%
  Population Hoechst High Intensity Objects (%): 0%
  Population Membrane Permeable-Phenotype (%): 1.63% and 1.33%
  Population Mitotic Cells (%): 83.33% and 62.5%
  Population Normal (%): 100%
  Population Pyknosed Nuclei (%): 8.29% and 4.55%
  Population Tubulin-Different-Phenotype (%): 10.33% and 18%
  Total Cell Count: 217 and 176
[6]
  Population Apoptotic (%): 28.57% and 21.43%
  Population Fragmented Nuclei (%): 9.04% and 3.43%
  Population Healthy Nuclei (%): 83.51% and 90.56%
  Population Hoechst High Intensity Objects (%): 0%
  Population Membrane Permeable-Phenotype (%): 0% and 2.37%
  Population Mitotic Cells (%): 71.43% and 78.57%
  Population Normal (%): 100%
  Population Pyknosed Nuclei (%): 7.45% and 6.01%
  Population Tubulin-Different-Phenotype (%): 10.83% and 15.64%
  Total Cell Count: 188 and 233

## COc1c(Nc2ccc(S(C)(=O)=O)nc2C)ncnc1OC1CCN(C(=O)OC(C)C)CC1 [ADP-597]
[1]
  Population Apoptotic (%): 57% and 42%
  Population Fragmented Nuclei (%): 14% and 27%
  Population Healthy Nuclei (%): 71% and 40%
  Population Hoechst High Intensity Objects (%): 3% and 4%
  Population Membrane Permeable-Phenotype (%): 0% and 2%
  Population Mitochondria Different-Phenotype (%): 10% and 7%
  Population Mitotic Cells (%): 42% and 57%
  Population Normal (%): 96% and 95%
  Population Pyknosed Nuclei (%): 14% and 33%
  Population Tubulin-Different-Phenotype (%): 34% and 27%
  Total Cell Count: 133 and 105
[2]
  Population Apoptotic (%): 44% and 39%
  Population Fragmented Nuclei (%): 21% and 43%
  Population Healthy Nuclei (%): 58% and 27%
  Population Hoechst High Intensity Objects (%): 2%
  Population Membrane Permeable-Phenotype (%): 0% and 11%
  Population Mitochondria Different-Phenotype (%): 15% and 14%
  Population Mitotic Cells (%): 56% and 60%
  Population Normal (%): 97% and 98%
  Population Pyknosed Nuclei (%): 20% and 28%
  Population Tubulin-Different-Phenotype (%): 54% and 77%
  Total Cell Count: 127 and 100
[3]
  Population Apoptotic (%): 47% and 37%
  Population Fragmented Nuclei (%): 17% and 25%
  Population Healthy Nuclei (%): 67% and 50%
  Population Hoechst High Intensity Objects (%): 4% and 10%
  Population Membrane Permeable-Phenotype (%): 0% and 10%
  Population Mitochondria Different-Phenotype (%): 1% and 2%
  Population Mitotic Cells (%): 52% and 62%
  Population Normal (%): 95% and 89%
  Population Pyknosed Nuclei (%): 15% and 24%
  Population Tubulin-Different-Phenotype (%): 27% and 48%
  Total Cell Count: 146 and 109
[4]
  Population Apoptotic (%): 52% and 27%
  Population Fragmented Nuclei (%): 20% and 49%
  Population Healthy Nuclei (%): 60% and 31%
  Population Hoechst High Intensity Objects (%): 5% and 6%
  Population Membrane Permeable-Phenotype (%): 0% and 10%
  Population Mitochondria Different-Phenotype (%): 5% and 3%
  Population Mitotic Cells (%): 47% and 72%
  Population Normal (%): 94% and 93%
  Population Pyknosed Nuclei (%): 18% and 19%
  Population Tubulin-Different-Phenotype (%): 41% and 75%
  Total Cell Count: 131 and 99
[5]
  Population Apoptotic (%): 64% and 42%
  Population Fragmented Nuclei (%): 25% and 28%
  Population Healthy Nuclei (%): 63% and 51%
  Population Hoechst High Intensity Objects (%): 2% and 9%
  Population Membrane Permeable-Phenotype (%): 0% and 2%
  Population Mitochondria Different-Phenotype (%): 4% and 0%
  Population Mitotic Cells (%): 35% and 57%
  Population Normal (%): 97% and 90%
  Population Pyknosed Nuclei (%): 11% and 20%
  Population Tubulin-Different-Phenotype (%): 30% and 59%
  Total Cell Count: 152 and 102
[6]
  Population Apoptotic (%): 73% and 75%
  Population Fragmented Nuclei (%): 29% and 56%
  Population Healthy Nuclei (%): 58% and 36%
  Population Hoechst High Intensity Objects (%): 8% and 2%
  Population Membrane Permeable-Phenotype (%): 0% and 2%
  Population Mitochondria Different-Phenotype (%): 20% and 18%
  Population Mitotic Cells (%): 26% and 25%
  Population Normal (%): 91% and 97%
  Population Pyknosed Nuclei (%): 12% and 7%
  Population Tubulin-Different-Phenotype (%): 57% and 84%
  Total Cell Count: 131 and 108

## COc1cc(Nc2ncc3c(n2)-c2ccc(Cl)cc2C(c2c(F)cccc2OC)=NC3)ccc1C(=O)O [ALISERTIB]
[1]
  Population Apoptotic (%): 39% and 42%
  Population Fragmented Nuclei (%): 11% and 18%
  Population Healthy Nuclei (%): 66% and 47%
  Population Hoechst High Intensity Objects (%): 1% and 8%
  Population Membrane Permeable-Phenotype (%): 2% and 7%
  Population Mitochondria Different-Phenotype (%): 4% and 7%
  Population Mitotic Cells (%): 60% and 57%
  Population Normal (%): 98% and 91%
  Population Pyknosed Nuclei (%): 21% and 33%
  Population Tubulin-Different-Phenotype (%): 23% and 41%
[2]
  Population Apoptotic (%): 56% and 48%
  Population Fragmented Nuclei (%): 28% and 35%
  Population Healthy Nuclei (%): 47% and 30%
  Population Hoechst High Intensity Objects (%): 13% and 8%
  Population Membrane Permeable-Phenotype (%): 1% and 4%
  Population Mitochondria Different-Phenotype (%): 22% and 16%
  Population Mitotic Cells (%): 43% and 51%
  Population Normal (%): 86% and 91%
  Population Pyknosed Nuclei (%): 24% and 33%
  Population Tubulin-Different-Phenotype (%): 69% and 64%
  Total Cell Count: 209 and 89
[3]
  Population Apoptotic (%): 36% and 48%
  Population Fragmented Nuclei (%): 12% and 26%
  Population Healthy Nuclei (%): 69% and 47%
  Population Hoechst High Intensity Objects (%): 2% and 4%
  Population Membrane Permeable-Phenotype (%): 2% and 4%
  Population Mitochondria Different-Phenotype (%): 6%
  Population Mitotic Cells (%): 63% and 51%
  Population Normal (%): 97% and 95%
  Population Pyknosed Nuclei (%): 18% and 26%
  Population Tubulin-Different-Phenotype (%): 28% and 47%
  Total Cell Count: 123
[4]
  Population Apoptotic (%): 64% and 56%
  Population Fragmented Nuclei (%): 29% and 45%
  Population Healthy Nuclei (%): 44% and 36%
  Population Hoechst High Intensity Objects (%): 13% and 5%
  Population Membrane Permeable-Phenotype (%): 1% and 0%
  Population Mitochondria Different-Phenotype (%): 24% and 9%
  Population Mitotic Cells (%): 35% and 43%
  Population Normal (%): 86% and 94%
  Population Pyknosed Nuclei (%): 25% and 18%
  Population Tubulin-Different-Phenotype (%): 68% and 71%
  Total Cell Count: 191 and 93
[5]
  Population Apoptotic (%): 57% and 38%
  Population Fragmented Nuclei (%): 15% and 33%
  Population Healthy Nuclei (%): 65% and 42%
  Population Hoechst High Intensity Objects (%): 5%
  Population Membrane Permeable-Phenotype (%): 4% and 7%
  Population Mitochondria Different-Phenotype (%): 5%
  Population Mitotic Cells (%): 42% and 61%
  Population Normal (%): 94%
  Population Pyknosed Nuclei (%): 19% and 24%
  Population Tubulin-Different-Phenotype (%): 32% and 54%
  Total Cell Count: 115
[6]
  Population Apoptotic (%): 84% and 66%
  Population Fragmented Nuclei (%): 38% and 37%
  Population Healthy Nuclei (%): 35% and 51%
  Population Hoechst High Intensity Objects (%): 23% and 8%
  Population Membrane Permeable-Phenotype (%): 5% and 2%
  Population Mitochondria Different-Phenotype (%): 37% and 15%
  Population Mitotic Cells (%): 15% and 33%
  Population Normal (%): 76% and 91%
  Population Pyknosed Nuclei (%): 26% and 11%
  Population Tubulin-Different-Phenotype (%): 80% and 65%
  Total Cell Count: 188 and 85
